The values that follow come from ChEMBL document CHEMBL1212838, “Investigations on the 2-thiazolylhydrazyne scaffold: synthesis and molecular modeling of selective human monoamine oxidase inhibitors” (Bioorg Med Chem, 2010).

SMILES strings stand for the structures.

In series [1] the target is T1, Amine oxidase [flavin-containing] A (Homo sapiens, UniProt P21397).
T1 sequence (P21397 whole entry): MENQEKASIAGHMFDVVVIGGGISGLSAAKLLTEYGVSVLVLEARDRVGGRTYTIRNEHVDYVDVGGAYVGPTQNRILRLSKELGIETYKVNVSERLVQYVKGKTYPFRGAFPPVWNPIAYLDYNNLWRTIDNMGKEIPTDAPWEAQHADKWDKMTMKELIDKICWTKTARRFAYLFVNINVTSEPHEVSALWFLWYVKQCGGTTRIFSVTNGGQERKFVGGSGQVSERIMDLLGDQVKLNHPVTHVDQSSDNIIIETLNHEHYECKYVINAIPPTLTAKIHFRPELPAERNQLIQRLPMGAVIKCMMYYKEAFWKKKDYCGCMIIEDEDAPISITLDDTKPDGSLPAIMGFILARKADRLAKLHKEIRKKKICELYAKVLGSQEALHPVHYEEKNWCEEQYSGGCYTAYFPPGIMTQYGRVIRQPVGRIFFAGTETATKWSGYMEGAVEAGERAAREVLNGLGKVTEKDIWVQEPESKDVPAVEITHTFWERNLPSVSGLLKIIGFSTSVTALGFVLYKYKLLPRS
Put plainly: Inhibition of human MAOA by fluorimetry.

Series [2] addresses T2, Amine oxidase [flavin-containing] B (Homo sapiens, UniProt P27338).
T2 sequence (P27338 whole entry): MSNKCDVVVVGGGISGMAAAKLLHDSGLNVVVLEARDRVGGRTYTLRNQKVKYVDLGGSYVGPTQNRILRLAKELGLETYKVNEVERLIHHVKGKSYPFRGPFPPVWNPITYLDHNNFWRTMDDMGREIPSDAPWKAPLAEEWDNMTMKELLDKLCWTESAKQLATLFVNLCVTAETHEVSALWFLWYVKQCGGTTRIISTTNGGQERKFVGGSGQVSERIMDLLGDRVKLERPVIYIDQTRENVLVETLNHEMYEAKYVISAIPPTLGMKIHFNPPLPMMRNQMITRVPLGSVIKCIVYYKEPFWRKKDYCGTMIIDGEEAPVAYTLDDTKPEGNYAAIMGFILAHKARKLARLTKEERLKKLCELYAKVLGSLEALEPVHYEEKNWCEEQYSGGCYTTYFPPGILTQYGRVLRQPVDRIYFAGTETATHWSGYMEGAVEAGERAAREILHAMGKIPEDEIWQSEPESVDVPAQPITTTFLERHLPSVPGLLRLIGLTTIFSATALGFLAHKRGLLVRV

The species named for series [3] is Homo sapiens. Put plainly: Selectivity index, ratio of IC50 for human recombinant MAOA to IC50 for human recombinant MAOB.
In series [4] the target is T2, Amine oxidase [flavin-containing] B. Put plainly: Inhibition of human MAOB at 100 uM by fluorimetry. Put shortly: (§1)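 Recombinant human MAO-A or MAO-B, each at an amount set to oxidize 165 pmol p-tyramine/min, preincubated 15 min at 37 °C with compound in 0.05 M sodium phosphate pH 7.4. Reaction started with final 200 µM Amplex Red, 1 U/mL HRP and 1 mM p-tyramine. Resorufin fluorescence (ex 545, em 590 nm) read over 15 min at 37 °C; enzyme-free background subtracted.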

Series [5] has as its target T1, Amine oxidase [flavin-containing] A. The experiment in a line: Inhibition of human MAOA at 100 uM by fluorimetry. In short, it runs like this:
as §1

Series [6] shares this target. Put plainly: Inhibition of human MAOA at 500 nM. In short, it runs like this: (§2)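 Reversibility test: hMAO-A or hMAO-B with compound was ultrafiltered on a 30 kDa membrane. Retained enzyme was resuspended in sodium phosphate buffer at 4 °C and recentrifuged, three centrifugations in all. An aliquot was then assayed fluorimetrically with p-tyramine/Amplex Red. Percent inhibition was computed for washed and unwashed samples against vehicle controls; n = 5.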

Series [7] has the same target. Put plainly: Reversible inhibition of human MAOA at 500 nM by centrifugation-ultrafiltration method. In short, it runs like this:
as §2

Series [8] has as its target T2, Amine oxidase [flavin-containing] B. Put plainly: Inhibition of human MAOB at 5 uM.
Series [9] shares this target. The experiment in a line: Inhibition of human MAOB at 5 nM by centrifugation-ultrafiltration method. In short, it runs like this:
as §2

For series [10], the target named is T1, Amine oxidase [flavin-containing] A. The experiment in a line: Inhibition of human MAOA at 100 nM.
Series [11] shares this target. The experiment in a line: Reversible inhibition of human MAOA at 100 uM by centrifugation-ultrafiltration method. In short, it runs like this: as §2
Series [12] deals with T2, Amine oxidase [flavin-containing] B. Put plainly: Inhibition of human MAOB at 1 uM by fluorimetry.

Broadly, the IC50 is the point on the concentration scale where inhibition reaches its midpoint. As usually defined, the inhibition is the drop in the measured response relative to a control, in per cent. Low values mean a response near the control, high ones a response far below the control.

As for `COc1cccc(-c2csc(NN=C3CCCCC3)n2)c1`, the IC50 amounted to 1910 nM in [1] and 31.9 nM in series [2]. For the same compound, in [3], the Ratio IC50 amounted to 60.

Take `COc1cccc(-c2csc(N/N=C/c3cccc4ccccc34)n2)c1`: in [1], it took 3640 nM to reach half-maximal inhibition (IC50). In addition, in series [4], the inhibition at 100 µM was found to be 40%.

In the case of `COc1cccc(-c2csc(NN=C(C)C)n2)c1`, the IC50 is 4430 nM in series [1] and 5070 nM in series [2]. In addition, the Ratio IC50 in series [3] is 0.87.

Consider `COc1cccc(-c2csc(N/N=C(\C)c3ccccn3)n2)c1`, for which the inhibition at 100 µM in series [5] and in [4] was 40% in each case.

Take `COc1cccc(-c2csc(N/N=C(\C)c3cccc4ccccc34)n2)c1`: the inhibition at 100 µM in series [5] was 40%. Moreover, the “inhibition (INH)” value in series [4] (100 µM) is given as “Not Active”.

Take `COc1cccc(-c2csc(NN=C3CCCCCC3)n2)c1`: the figures for the IC50 in series [1] and in series [2] were 1780 nM and 29.5 nM, respectively. Further, the Ratio IC50 in series [3] was determined as 60.

As to `COc1cccc(-c2csc(N/N=C(\C)c3cc4ccccc4oc3=O)n2)c1`, the IC50 was 5560 nM in [1] and 6970 nM in series [2]. Moreover, in [3], the Ratio IC50 stood at 0.8.

For `CCC/C(C)=N/Nc1nc(-c2cccc(OC)c2)cs1`, the figures for the IC50 in series [1] and in series [2] were 1310 nM and 871 nM, respectively. Further, the Ratio IC50 in series [3] is 1.5.

For `COc1cccc(-c2csc(N/N=C(\C)c3cccnc3)n2)c1`, the IC50 in series [1] worked out at 455 nM; in [2], 3.81 nM. In series [3], the Ratio IC50 was found to be 119. The inhibition at 0.5 µM in series [6] is 59.1%; in [7], 65.1%. In series [8], this compound yielded an inhibition at 5 µM of 63.7%. This compound returned an inhibition at 0.005 µM in series [9] of 67.2%.

Consider `CCCCCC/C(C)=N/Nc1nc(-c2cccc(OC)c2)cs1`, for which half-maximal inhibition in series [1] (IC50) required 1380 nM. In [4], this compound registered an inhibition at 100 µM of 40%.

Turning to `COc1cccc(-c2csc(N/N=C/c3c[nH]c4ccccc34)n2)c1`, the IC50 in series [1] came to 414 nM; in [2] it was 800 nM. Further, the Ratio IC50 in series [3] was found to be 0.52.

On to `COc1cccc(-c2csc(N/N=C(\C)c3ccco3)n2)c1`, for which the IC50 in [1] came to 333 nM; in series [2], 1680 nM. Further, the Ratio IC50 in series [3] is 0.2.

With `COc1cccc(-c2csc(N/N=C3\CCCC3C)n2)c1` (configuration not stated), the results for the IC50 in [1] and in series [2] were 836 nM and 26.6 nM, respectively. Moreover, the Ratio IC50 in [3] was found to be 31.

Consider `COc1cccc(-c2csc(N/N=C/c3ccncc3)n2)c1`, for which the IC50 in series [1] is 698 nM; in series [2] it was 1140 nM. Further, in series [3], the Ratio IC50 stood at 0.61.

With `COc1cccc(-c2csc(N/N=C(\C)c3cccs3)n2)c1`, the values for the IC50 in [1] and in series [2] were 636 nM and 551 nM, respectively. Besides, the Ratio IC50 in series [3] worked out at 1.15.

For the compound `CCCCC/C(C)=N/Nc1nc(-c2cccc(OC)c2)cs1`, the values for the IC50 in series [1] and in [2] were 1150 nM and 6720 nM, respectively. Moreover, in series [3], the Ratio IC50 turned out to be 0.17.

Take `COc1cccc(-c2csc(N/N=C(\C)c3ccncc3)n2)c1`: the IC50 came out at 3710 nM in series [1] and 116 nM in series [2]. The Ratio IC50 in series [3] stood at 32.

Regarding `COc1cccc(-c2csc(NN=C3CCC(C)CC3)n2)c1` (configuration not stated), the IC50 in series [1] stood at 749 nM; in [2] it was 35.5 nM. Besides, the Ratio IC50 in series [3] came out at 21.

Take `O=C1Nc2ccccc2C1=O` [ISATIN]: the inhibition at 0.1 µM in series [10] was found to be 40.3%. Moreover, the values for the inhibition at 100 µM in [5] and in series [11] were 40% and 12.1%, respectively.

As to `O=C(NCCN1CCOCC1)c1ccc(Cl)cc1` [MOCLOBEMIDE], the 50% inhibitory concentration (IC50) entry in series [12] is listed as “Not Active”.

In the case of `COc1cccc(-c2csc(N/N=C3\CCCC(C)C3)n2)c1` (configuration not stated), the IC50 in [1] stood at 679 nM; in series [2] it was 72.7 nM. In addition, the Ratio IC50 in series [3] came out at 9.3.

On to `COc1cccc(-c2csc(N/N=C/c3cccs3)n2)c1`, for which the IC50 turned out to be 458 nM in [1] and 494 nM in series [2]. The Ratio IC50 in series [3] turned out to be 0.93.

Take `COc1cccc(-c2csc(N/N=C/c3cccnc3)n2)c1`: the IC50 was determined as 538 nM in series [1] and 2910 nM in [2]. The Ratio IC50 in series [3] came out at 0.18.

Turning to `COc1cccc(-c2csc(N/N=C3\CCCCC3C)n2)c1` (configuration not stated), the IC50 in series [1] came to 737 nM; in series [2], 12.2 nM. In addition, in [3], the Ratio IC50 is 60.

For `COc1cccc(-c2csc(N/N=C3\CCC(C)C3)n2)c1` (configuration not stated), the IC50 was determined as 1450 nM in [1] and 231 nM in series [2]. Also, the Ratio IC50 in [3] was 6.3.

For `CCC(CC)=NNc1nc(-c2cccc(OC)c2)cs1`, the figures for the IC50 in [1] and in [2] were 824 nM and 772 nM, respectively. In addition, the Ratio IC50 in series [3] is 1.1.

On to `COc1cccc(-c2csc(N/N=C/c3ccco3)n2)c1`, for which the concentration for half-maximal inhibition (IC50) is 343 nM in series [1] and 6780 nM in [2]. In addition, the Ratio IC50 in [3] is 0.051.

On to `COc1cccc(-c2csc(NN=C3CCCC3)n2)c1`, for which the IC50 in series [1] was found to be 592 nM; in series [2], 1060 nM. The Ratio IC50 in [3] amounted to 0.56.
